In ChEMBL document CHEMBL4028805, “Phenylthiazole Antibacterial Agents Targeting Cell Wall Synthesis Exhibit Potent Activity in Vitro and in Vivo against Vancomycin-Resistant Enterococci” (J Med Chem, 2017):
In brackets after ≈: the same amount, converted by molar mass. Activity calls are given as the source filed them. The rule behind the calls is not given here.

Assays:
[1] = Induction of proton motive force collapse in Escherichia coli inverted membrane vesicle in presence of ATP-driven PMF generation system by ACMA-based fluorescence assay; assay type: functional, cell membranes
Method in brief: (§1)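 E. coli inverted membrane vesicles (0.1 mg/mL membrane protein) with 2 μM ACMA and 0.5 mM ATP or succinate, in 10 mM HEPES-KOH, 5 mM MgSO4, 100 mM KCl, pH 7.5. Proton gradient followed by ACMA fluorescence (ex 410/em 480 nm). EC50 taken from dose-response curves. CCCP used as reference uncoupler.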

[2] = Induction of proton motive force collapse in Escherichia coli inverted membrane vesicle in presence of succinate/O2-driven PMF generation system by ACMA-based fluorescence assay; assay type: functional, cell membranes; method in brief: as §1
[3] = test system: Enterococcus faecium; test: Antibacterial activity against Enterococcus faecium clinical isolates after 18 to 22 hrs by broth microdilution method; assay type: functional
Method in brief: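 Enterococcus faecium grown in BHI. MIC by CLSI broth microdilution, 37 °C for 18–22 h. Lowest concentration with no visible growth taken as MIC, reported as MIC50 across the isolates.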

[4] = test system: Enterococcus faecium; test: Antibacterial activity against vancomycin-resistant Enterococcus faecium clinical isolates after 18 to 22 hrs by broth microdilution method; assay type: functional
Method in brief: (§2)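 CLSI broth microdilution against panels of enterococcal isolates. E. faecalis grown in TSB, E. faecium in BHI, 37 °C for 18–22 h. MIC is the lowest concentration without visible growth. MIC50 is the value inhibiting 50% of isolates in each group.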

[5] = test system: Enterococcus faecalis; test: Antibacterial activity against Enterococcus faecalis clinical isolates after 18 to 22 hrs by broth microdilution method; assay type: functional; method in brief: as §2
[6] = test system: Enterococcus faecalis; test: Antibacterial activity against vancomycin-resistant Enterococcus faecalis clinical isolates after 18 to 22 hrs by broth microdilution method; assay type: functional; method in brief: as §2
[7] = test system: Enterococcus faecium; test: Bactericidal activity against Vancomycin-resistant Enterococcus faecium clinical isolates after 18 to 22 hrs by broth microdilution method; assay type: functional
Method in brief: (§3)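 MBC follows the broth microdilution MIC. 5 μL aliquots spotted onto TSA (E. faecalis) or BHI agar (E. faecium), incubated 37 °C for 18–22 h. MBC is the concentration giving >99% reduction in bacterial count. MBC50 is the value for 50% of isolates.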

[8] = test system: Enterococcus faecalis; test: Bactericidal activity against vancomycin-resistant Enterococcus faecalis clinical isolates after 18 to 22 hrs by broth microdilution method; assay type: functional; method in brief: as §3
[9] = test system: Bacillus subtilis; test: Antibacterial activity against Bacillus subtilis assessed as misshapen cells at 5 times MIC after 2 hrs in presence of methylsulfonyl methane by phase contrast microscopic analysis; assay type: functional
Method in brief: (§4)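 B. subtilis grown in LB at 37 °C to OD600 ~0.2, then treated at 5 × MIC with MSM for osmotic stabilisation. At 2 h, stained with FM 4-64 (1 μg/mL), DAPI (1 μg/mL) and SYTOX Green (1 μg/mL). Imaged by deconvolution fluorescence and phase contrast microscopy.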

[10] = test system: Bacillus subtilis; test: Antibacterial activity against Bacillus subtilis assessed as bending of cells at 5 times MIC after 2 hrs in presence of methylsulfonyl methane by phase contrast microscopic analysis; assay type: functional; method in brief: as §4
[11] = test system: Bacillus subtilis; test: Antibacterial activity against Bacillus subtilis assessed as pool of membranes at 5 times MIC after 2 hrs in presence of methylsulfonyl methane by phase contrast microscopic analysis; assay type: functional; method in brief: as §4
[12] = test system: Enterococcus faecalis; test: Inhibition of UPPP-mediated peptidoglycan biosynthesis in Enterococcus faecalis NR-31975 assessed as accumulation of UDP-N-acetylmuramyl-pentapeptide at 10 times MIC after 30 mins by HPLC-MS analysis
Method in brief: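 Pellets boiled 30 min. UDP-N-acetylmuramyl-pentapeptide measured by HPLC-TOF MS on a phenyl column, 5–20% acetonitrile/0.1% formic acid gradient, positive ESI.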

[13] = test system: Enterococcus faecalis; test: Antibacterial activity against vancomycin-resistant Enterococcus faecalis HM-201 infected in Caenorhabditis elegans AU37 assessed as reduction in bacterial burden at 20 ug/ml after 18 hrs by CFU-based […] analysis relative to control; assay type: functional
Method in brief: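 C. elegans AU37 adults infected on an E. faecalis HM-201 lawn for 2 h, washed in M9, 20–25 worms per well. Treated in triplicate with 20 μg/mL, with water as negative control. Worms washed, lysed with silicon carbide by vortexing, diluted serially and plated on TSA with 50 μg/mL gentamicin. CFU counted after 18 h at 37 °C and expressed as % reduction versus untreated worms.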

Compound: N#CC(C#N)=NNc1cccc(Cl)c1 [CARBONYL CYANIDE M-CHLOROPHENYLHYDRAZONE]
- EC50 [1]: 400 nM
- EC50 [2]: 200 nM

Compound: CN[C@H](CC(C)C)C(=O)N[C@H]1C(=O)N[C@@H](CC(N)=O)C(=O)N[C@H]2C(=O)N[C@H]3C(=O)N[C@H](C(=O)N[C@H](C(=O)O)c4cc(O)cc(O)c4-c4cc3ccc4O)[C@H](O)c3ccc(c(Cl)c3)Oc3cc2cc(c3O[C@@H]2O[C@H](CO)[C@@H](O)[C@H](O)[C@H]2O[C@H]2C[C@](C)(N)[C@H](O)[C@H](C)O2)Oc2ccc(cc2Cl)[C@H]1O [VANCOMYCIN]
- MIC50 [3]: 1 µg/mL (≈ 0.69 µM)
- MIC50 [4]: > 64 µg/mL
- MIC50 [5]: 1 µg/mL (≈ 0.69 µM)
- MIC50 [6]: > 64 µg/mL
- MBC50 [7]: >64 µg/mL
- MBC50 [8]: >64 µg/mL
- Activity [9]: Active
- Activity [10]: Active
- Activity [11]: Active
- inhibition [12]: Active
- Activity [13]: inactive
